Experiments:
[1] = Cytotoxicity against African green monkey Vero cells assessed as cell destruction incubated for 4 days by neutral red dye uptake based spectrophotometric analysis; assay type: toxicity; conditions: chlorocebus sabaeus, time 4 day
Method in brief: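 Uninfected confluent Vero monolayers in DMEM with 2% FBS were exposed to 3-fold compound dilutions, final 300 to 0.14 μg mL−1 (some from 600), in triplicate rows for 4 days at 37 °C. Viable cells were measured by neutral red uptake (1.5 h), acid phosphate/ethanol extraction and OD 490 nm. CC50 was taken from semilog concentration–OD curves and recalculated to μM.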

Cowpox virus = assay: Antiviral activity against Cowpox virus Grishak infected in African green monkey Vero cells assessed as inhibition of virus-induced cytotoxicity incubated for 4 days by neutral red dye uptake based spectrophotometric analysis; assay type: functional, organism-based; conditions: 96 h
Ectromelia virus = assay: Antiviral activity against Ectromelia virus K-1 infected in African green monkey Vero cells assessed as inhibition of virus-induced cytotoxicity incubated for 4 days by neutral red dye uptake based spectrophotometric analysis; assay type: functional, organism-based; conditions: K-1, Vero, 96 h
[2] = Selectivity index, ratio of CC50 for cytotoxicity against African green monkey Vero cells to IC50 for antiviral activity against Ectromelia virus K-1 infected in African green monkey Vero cells; assay type: toxicity, cell-based; conditions: read-out: Ratio CC50/IC50
[3] = Selectivity index, ratio of CC50 for cytotoxicity against African green monkey Vero cells to IC50 for antiviral activity against Vaccinia virus Copenhagen infected in African green monkey Vero cells; assay type: toxicity, cell-based; conditions: read-out: Ratio CC50/IC50
Vaccinia virus = assay: Antiviral activity against Vaccinia virus Copenhagen infected in African green monkey Vero cells assessed as inhibition of virus-induced cytotoxicity incubated for 4 days by neutral red dye uptake based spectrophotometric analysis; assay type: functional, organism-based, Orthopoxvirus vaccinia
[4] = Selectivity index, ratio of CC50 for cytotoxicity against African green monkey Vero cells to IC50 for antiviral activity against Cowpox virus Grishak infected in African green monkey Vero cells; assay type: toxicity, cell-based; conditions: read-out: Ratio CC50/IC50
Variola virus = assay: Antiviral activity against Variola virus India3a infected in African green monkey Vero cells assessed as inhibition of virus-induced cytotoxicity incubated for 4 days by neutral red dye uptake based spectrophotometric analysis; assay type: functional, organism-based; conditions: 96 h
[5] = Selectivity index, ratio of CC50 for cytotoxicity against African green monkey Vero cells to IC50 for antiviral activity against Variola virus India3a infected in African green monkey Vero cells; assay type: toxicity, cell-based; conditions: read-out: Ratio CC50/IC50
[6] = Orthopoxvirus vaccinia, Copenhagen, Vero, 96 h, read-out: IC50

CC(=O)c1c(C)nc(-c2ccc([N+](=O)[O-])cc2)n1O
CC50 at 96 h [1]: 28.3 µM
IC50 (Cowpox virus): 5.9 µM
IC50 (Ectromelia virus): 1.3 µM
selectivity ratio [2]: 22
selectivity ratio [3]: 44
IC50 (Vaccinia virus; [6]): 0.651 µM
selectivity ratio [4]: < 8

CC1(C)CC(=O)c2c(nc(-c3ccc([N+](=O)[O-])cc3)n2OCc2ccccc2Br)C1
CC50 at 96 h [1]: 100 µM
IC50 (Cowpox virus): 29.1 µM
IC50 (Ectromelia virus): 28.7 µM
selectivity ratio [2]: < 8
selectivity ratio [3]: 34
IC50 (Vaccinia virus; [6]): 2.91 µM
selectivity ratio [4]: < 8

CC(=O)c1c(C)n(C)c(-c2ccc(C#N)cc2)[n+]1[O-]
CC50 at 96 h [1]: 1510 µM
IC50 (Vaccinia virus; vero): Not_active

CC1(C)CC(=O)c2c(n(Cc3ccccc3)c(-c3ccc([N+](=O)[O-])cc3)[n+]2[O-])C1
CC50 at 96 h [1]: 359 µM
selectivity ratio [3]: 13
IC50 (Vaccinia virus; [6]): 27.7 µM

CC(=O)c1c(C)nc(-c2ccc(C(F)(F)F)cc2)n1O
CC50 at 96 h [1]: 3.87 µM
selectivity ratio [3]: 55
IC50 (Vaccinia virus; [6]): 0.07 µM

CC1(C)CC(=O)c2c(nc(-c3ccc([N+](=O)[O-])cc3)n2O)C1
CC50 at 96 h [1]: 142 µM
IC50 (Cowpox virus): 1.16 µM
IC50 (Ectromelia virus): 0.39 µM
IC50 (Variola virus): 0.38 µM
selectivity ratio [5]: 373
selectivity ratio [2]: 358
selectivity ratio [3]: 1070
IC50 (Vaccinia virus; [6]): 0.133 µM
selectivity ratio [4]: 123

CC1(C)CC(=O)c2c(nc(-c3ccc([N+](=O)[O-])cc3)n2OCc2ccc(Cl)c(Cl)c2)C1
CC50 at 96 h [1]: 109 µM
IC50 (Cowpox virus): 7.04 µM
IC50 (Ectromelia virus): 1.8 µM
selectivity ratio [2]: 60
selectivity ratio [3]: 178
IC50 (Vaccinia virus; [6]): 0.61 µM
selectivity ratio [4]: 15

COn1c(-c2ccc(N(C)C)cc2)nc(C)c1C(C)=O
CC50 at 96 h [1]: 197 µM
selectivity ratio [3]: < 8
IC50 (Vaccinia virus; [6]): 62.1 µM

CC1(C)CC(=O)c2c(nc(-c3ccc([N+](=O)[O-])cc3)n2OCc2ccccc2)C1
CC50 at 96 h [1]: 1160 µM
IC50 (Cowpox virus): 78.2 µM
IC50 (Ectromelia virus): 30.9 µM
selectivity ratio [2]: 38
selectivity ratio [3]: 182
IC50 (Vaccinia virus; [6]): 6.39 µM
selectivity ratio [4]: 15

COc1ccc(-c2nc(C)c(C(C)=O)n2OC)cc1
CC50 at 96 h [1]: 357 µM
selectivity ratio [3]: < 8
IC50 (Vaccinia virus; [6]): 207 µM

COn1c(-c2ccc([N+](=O)[O-])cc2)nc2c1C(=O)CC(C)(C)C2
CC50 at 96 h [1]: 1150 µM
IC50 (Cowpox virus): 17.9 µM
IC50 (Ectromelia virus): 12.5 µM
IC50 (Variola virus): 3.96 µM
selectivity ratio [5]: 291
selectivity ratio [2]: 92
selectivity ratio [3]: 291
IC50 (Vaccinia virus; [6]): 3.96 µM
selectivity ratio [4]: 65

Cn1c2c([n+]([O-])c1-c1ccc(C(F)(F)F)cc1)C(=O)CC(C)(C)C2
CC50 at 96 h [1]: 2080 µM
selectivity ratio [3]: 146
IC50 (Vaccinia virus; [6]): 14.2 µM

Cn1c2c([n+]([O-])c1-c1ccc([N+](=O)[O-])cc1)C(=O)CC(C)(C)C2
CC50 at 96 h [1]: 2440 µM
selectivity ratio [3]: 13
IC50 (Vaccinia virus; [6]): 183 µM

COc1ccc(-c2nc(C)c(C(C)=O)n2O)cc1
CC50 at 96 h [1]: 614 µM
selectivity ratio [3]: 34
IC50 (Vaccinia virus; [6]): 17.9 µM

CC(=O)c1c(C)nc(-c2ccc(N(C)C)cc2)n1O
CC50 at 96 h [1]: 299 µM
selectivity ratio [3]: 23
IC50 (Vaccinia virus; [6]): 12.9 µM

COn1c(-c2ccc(C(F)(F)F)cc2)nc(C)c1C(C)=O
CC50 at 96 h [1]: 176 µM
selectivity ratio [3]: 30
IC50 (Vaccinia virus; [6]): 5.9 µM

COn1c(-c2ccc(C#N)cc2)nc(C)c1C(C)=O
CC50 at 96 h [1]: 1060 µM
selectivity ratio [3]: < 8
IC50 (Vaccinia virus; [6]): 228 µM

CC(=O)c1c(C)n(C)c(-c2ccc([N+](=O)[O-])cc2)[n+]1[O-]
CC50 at 96 h [1]: 2980 µM
IC50 (Vaccinia virus; vero): Not_active

Nc1ccn(C[C@@H](CO)OCP(=O)(O)O)c(=O)n1 [CIDOFOVIR ANHYDROUS]
CC50 at 96 h [1]: 1110 µM
IC50 (Cowpox virus): 48.2 µM
IC50 (Ectromelia virus): 39.4 µM
IC50 (Variola virus): 43.1 µM
selectivity ratio [5]: 26
selectivity ratio [2]: 28
selectivity ratio [3]: 34
selectivity ratio [4]: 23

COn1c(-c2ccc(C#N)cc2)nc2c1C(=O)CC(C)(C)C2
CC50 at 96 h [1]: 757 µM
selectivity ratio [3]: 27
IC50 (Vaccinia virus; [6]): 28.5 µM

CC1(C)CC(=O)c2c(nc(-c3ccc([N+](=O)[O-])cc3)n2OCc2c(F)cccc2F)C1
CC50 at 96 h [1]: 51.7 µM
IC50 (Cowpox virus): 7.39 µM
IC50 (Ectromelia virus): 4.49 µM
selectivity ratio [2]: 12
selectivity ratio [3]: 43
IC50 (Vaccinia virus; [6]): 1.22 µM
selectivity ratio [4]: < 8

Cc1ccc(C)c(COn2c(-c3ccc([N+](=O)[O-])cc3)nc3c2C(=O)CC(C)(C)C3)c1
CC50 at 96 h [1]: 105 µM
IC50 (Cowpox virus): 32.3 µM
IC50 (Ectromelia virus): 14.4 µM
selectivity ratio [2]: < 8
selectivity ratio [3]: 79
IC50 (Vaccinia virus; [6]): 1.34 µM
selectivity ratio [4]: < 8

O=C(NNC(=O)C1C2C=CC(C3CC23)C1C(=O)O)c1ccc(C(F)(F)F)cc1 (stereo unspecified)
IC50 (Cowpox virus): 0.009 µM
IC50 (Ectromelia virus): 0.008 µM
IC50 (Variola virus): 0.008 µM
selectivity ratio [5]: 149000
selectivity ratio [2]: 149000
selectivity ratio [3]: 149000
IC50 (Vaccinia virus; [6]): 0.008 µM
selectivity ratio [4]: 133000

CC(=O)c1c(C)nc(-c2ccc(C#N)cc2)n1O
CC50 at 96 h [1]: 84.6 µM
selectivity ratio [3]: 76
IC50 (Vaccinia virus; [6]): 1.12 µM

CC1(C)CC(=O)c2c(nc(-c3ccc(C(F)(F)F)cc3)n2O)C1
CC50 at 96 h [1]: 46.2 µM
IC50 (Cowpox virus): 2.41 µM
IC50 (Ectromelia virus): 0.49 µM
IC50 (Variola virus): 0.18 µM
selectivity ratio [5]: 257
selectivity ratio [2]: 94
selectivity ratio [3]: 300
IC50 (Vaccinia virus; [6]): 0.154 µM
selectivity ratio [4]: 19

COn1c(-c2ccc([N+](=O)[O-])cc2)nc(C)c1C(C)=O
CC50 at 96 h [1]: 444 µM
IC50 (Cowpox virus): 22.3 µM
IC50 (Ectromelia virus): 13.9 µM
selectivity ratio [2]: 32
selectivity ratio [3]: 93
IC50 (Vaccinia virus; [6]): 4.76 µM
selectivity ratio [4]: 20

CC1(C)CC(=O)c2c(nc(-c3ccc(C#N)cc3)n2O)C1
CC50 at 96 h [1]: 175 µM
IC50 (Cowpox virus): 17.1 µM
IC50 (Ectromelia virus): 2.49 µM
IC50 (Variola virus): 1.45 µM
selectivity ratio [5]: 120
selectivity ratio [2]: 70
selectivity ratio [3]: 351
IC50 (Vaccinia virus; [6]): 0.498 µM
selectivity ratio [4]: 10
